We go through ten compounds from ChEMBL document CHEMBL1667754, “Synthesis and biological activity of pyrazolothienotetrahydroisoquinoline and [1,2,4]triazolo[3,4-a]thienotetrahydroisoquinoline derivatives” (2011).

The subject of experiment [1] is Escherichia coli. Nature of the experiment: Antibacterial activity against Escherichia coli at 50 uL/well by well diffusion assay. The experiment is classed as functional. In short, it runs like this:
(§1)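 Bauer-type diffusion assay. Test compounds were at 2% in DMSO. The read-out was the diameter (mm) of the inhibition zone, with chloramphenicol as the reference agent.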
For orientation: A growth-free zone around the sample is the usual read-out of agar diffusion tests.

The subject of experiment [2] is Micrococcus luteus. The experiment in a line: Antibacterial activity against Micrococcus luteus at 50 uL/well by well diffusion assay. It is filed as functional. The gist of the method: as §1
Experiment [3] has as its system Trichophyton rubrum. The experiment in a line: Antifungal activity against Trichophyton rubrum at 50 uL/well by well diffusion assay. The experiment is classed as functional. The gist of the method:
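Agar discs (10 mm) carrying spores and hyphae were shaken in sterile distilled water. 1 mL of the spore suspension was plated and mixed with 15 mL molten SDA, then left to set. Compounds were at 2% in DMSO, applied per Bauer's diffusion method. The read-out was the inhibition zone (mm).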

The test system of experiment [4] is Aspergillus niger. Nature of the experiment: Antifungal activity against Aspergillus niger at 2% by disc diffusion assay.
Experiment [5] deals with Fusarium oxysporum. The experiment in a line: Antifungal activity against Fusarium oxysporum at 2% by disc diffusion assay.
Experiment [6] has as its system Aspergillus flavus. Nature of the experiment: Antifungal activity against Aspergillus flavus at 2% by disc diffusion assay.
Experiment [7] relates to Geotrichum candidum. Nature of the experiment: Antifungal activity against Geotrichum candidum at 2% by disc diffusion assay.
The test system of experiment [8] is Candida albicans. Nature of the experiment: Antifungal activity against Candida albicans at 200 ug/disc by disc diffusion assay.
The test system of experiment [9] is Scopulariopsis brevicaulis. Nature of the experiment: Antifungal activity against Scopulariopsis brevicaulis at 2% by disc diffusion assay.
Experiment [10] relates to Bacillus cereus. The experiment in a line: Antibacterial activity against Bacillus cereus at 200 ug/disc by disc diffusion assay.
For experiment [11], the system named is Serratia marcescens. The experiment in a line: Antibacterial activity against Serratia marcescens at 200 ug/disc by disc diffusion assay.
Experiment [12] has as its system Staphylococcus aureus. Nature of the experiment: Antibacterial activity against Staphylococcus aureus at 200 ug/disc by disc diffusion assay.
In experiment [13] the test system is Pseudomonas aeruginosa. The experiment in a line: Antibacterial activity against Pseudomonas aeruginosa at 200 ug/disc by disc diffusion assay.

For `NC(=O)c1sc2c(c1N)c1c(c3nncn32)CCCC1`, the “diameter of the inhibition zone (DIZ)” value in [1], in experiment [2], in experiment [3], in experiment [4], in [5] and in [6] was 0 mm each time. The “diameter of the inhibition zone (DIZ)” value in [7] is on record as 0 mm; in experiment [8], 0 mm; in experiment [9], 0 mm; in [10], 10 mm; in [11] it was 0 mm; in [12], 8 mm. For the same compound, the “diameter of the inhibition zone (DIZ)” value in [13] came to 0 mm.
Consider `CC(=O)CSc1c(C#N)c2c(c3nncn13)CCCC2`, for which the “diameter of the inhibition zone (DIZ)” value turned out to be 8 mm in experiment [1]; 12 mm in [2]; 0 mm in experiment [3]; 0 mm in [4]; 0 mm in experiment [5]; 0 mm in experiment [6]. In addition, the “diameter of the inhibition zone (DIZ)” value came to 0 mm in experiment [7]; 0 mm in experiment [8]; 0 mm in experiment [9]; 12 mm in experiment [10]; 12 mm in [11]; 10 mm in experiment [12]. Also, the “diameter of the inhibition zone (DIZ)” value in experiment [13] worked out at 0 mm.
Take `CC(=O)c1sc2c(c1N)c1c(c3nncn32)CCCC1`: the “diameter of the inhibition zone (DIZ)” value in experiment [1], in experiment [2], in experiment [3], in experiment [4], in experiment [5] and in experiment [6] was 0 mm each time. Also, the “diameter of the inhibition zone (DIZ)” value in experiment [7], in experiment [8], in experiment [9], in experiment [10], in [11] and in experiment [12] was 0 mm each time. In experiment [13], the “diameter of the inhibition zone (DIZ)” value turned out to be 0 mm.
For `N#Cc1c2c(c3nncn3c1SCC(=O)c1ccccc1)CCCC2`, the “diameter of the inhibition zone (DIZ)” value in [1] came out at 10 mm; in experiment [2] it was 14 mm; in experiment [3], 0 mm; in [4] it was 16 mm; in experiment [5] it was 11 mm; in experiment [6] it was 20 mm. Further, the “diameter of the inhibition zone (DIZ)” value in experiment [7] came to 8 mm; in experiment [8], 11 mm; in experiment [9], 10 mm; in experiment [10] it was 14 mm; in experiment [11], 0 mm; in experiment [12] it was 0 mm. For the same compound, the “diameter of the inhibition zone (DIZ)” value in experiment [13] is on record as 0 mm.
Take `Nc1c(C(=O)c2ccccc2)sc2c1c1c(c3nncn32)CCCC1`: the “diameter of the inhibition zone (DIZ)” value in experiment [1] turned out to be 10 mm; in [2] it was 11 mm; in experiment [3] it was 0 mm; in [4], 13 mm; in experiment [5], 0 mm; in experiment [6] it was 15 mm. Also, the “diameter of the inhibition zone (DIZ)” value in experiment [7] amounted to 8 mm; in experiment [8], 11 mm; in experiment [9], 8 mm; in [10], 0 mm; in experiment [11], 0 mm; in experiment [12], 0 mm. In [13], the “diameter of the inhibition zone (DIZ)” value is reported as 0 mm.
Turning to `N#CCSc1nc(NN)c2c(c1C#N)CCCC2`, the “diameter of the inhibition zone (DIZ)” value in [1], in experiment [2], in experiment [3], in experiment [4], in experiment [5] and in experiment [6] was 0 mm in each case. The “diameter of the inhibition zone (DIZ)” value turned out to be 0 mm in experiment [7]; 10 mm in experiment [8]; 0 mm in experiment [9]; 0 mm in experiment [10]; 10 mm in experiment [11]; 8 mm in experiment [12]. The “diameter of the inhibition zone (DIZ)” value in experiment [13] worked out at 0 mm.
Take `Cc1cc(C)n(-c2nc(SCC#N)c(C#N)c3c2CCCC3)n1`: the “diameter of the inhibition zone (DIZ)” value was 0 mm in experiment [1]; 0 mm in experiment [2]; 0 mm in [3]; 8 mm in experiment [4]; 8 mm in [5]; 0 mm in experiment [6]. In addition, the “diameter of the inhibition zone (DIZ)” value is given as 10 mm in experiment [7]; 12 mm in [8]; 0 mm in experiment [9]; 8 mm in experiment [10]; 10 mm in [11]; 8 mm in [12]. For the same compound, the “diameter of the inhibition zone (DIZ)” value in experiment [13] was determined as 0 mm.
On to `CCOC(=O)CSc1nc(NN)c2c(c1C#N)CCCC2`, for which the “diameter of the inhibition zone (DIZ)” value in experiment [1], in experiment [2], in experiment [3], in experiment [4], in [5] and in [6] was 0 mm in each case. In addition, the “diameter of the inhibition zone (DIZ)” value in experiment [7] was found to be 0 mm; in experiment [8] it was 0 mm; in [9], 0 mm; in experiment [10], 8 mm; in experiment [11], 0 mm; in experiment [12] it was 8 mm. In experiment [13], the “diameter of the inhibition zone (DIZ)” value is 0 mm.
For `O=C(N[C@H](CO)[C@H](O)c1ccc([N+](=O)[O-])cc1)C(Cl)Cl` [CHLORAMPHENICOL], the “diameter of the inhibition zone (DIZ)” value in [1] is given as 34 mm; in [2], 18 mm; in experiment [10], 30 mm; in experiment [11] it was 40 mm; in experiment [12], 20 mm; in [13] it was 17 mm.
As for `Clc1ccccc1C(c1ccccc1)(c1ccccc1)n1ccnc1` [CLOTRIMAZOLE], the “diameter of the inhibition zone (DIZ)” value was determined as 40 mm in experiment [3]; 25 mm in experiment [4]; 25 mm in experiment [5]; 26 mm in experiment [6]; 26 mm in experiment [7]; 27 mm in experiment [8]. Besides, the “diameter of the inhibition zone (DIZ)” value in experiment [9] turned out to be 27 mm.
